Reference: ChEMBL document CHEMBL1142195, “A novel nonnucleoside analogue that inhibits human immunodeficiency virus type 1 isolates resistant to current nonnucleoside reverse transcriptase inhibitors” (Antimicrob Agents Chemother, 2007)

Columns and labels:
Assay type in all cases: functional, organism-based
[1] = test system: Human immunodeficiency virus 1; test: Antiviral activity against HIV1 isolate with RT Y188L mutation
Summary of the method: (§1)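 VSV-G-pseudotyped pNL4-3.Luc.R−E− molecular clones carrying the RT mutations, single-round infection of HeLa-JC53 cells (15,000/well) at MOI 0.03. Compounds serially diluted 1:4 in DMSO then in phenol red-free DMEM with 2% FBS, final DMSO 0.2%. Incubated 48 h at 37°C, 5% CO2. Luciferase read-out by chemiluminescence gives the EC50. Fold change is relative to wt virus, mean of two tests.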

[2] = test system: Human immunodeficiency virus 1; test: Antiviral activity against HIV1 isolate with RT K103N-V108I-A98G mutation; summary of the method: as §1
[3] = test system: Human immunodeficiency virus 1; test: Antiviral activity against HIV1 isolate with RT K103N-L100I mutation; summary of the method: as §1
[4] = test system: Human immunodeficiency virus 1; test: Antiviral activity against HIV1 isolate with RT K103N-P225H mutation; summary of the method: as §1
[5] = test system: Human immunodeficiency virus 1; test: Antiviral activity against HIV1 isolate with RT G190A mutation; summary of the method: as §1
[6] = test system: Human immunodeficiency virus 1; test: Antiviral activity against HIV1 isolate with RT K103N-K101Q-P225H mutation; summary of the method: as §1
[7] = test system: Human immunodeficiency virus 1; test: Antiviral activity against wild type HIV1
[8] = test system: Human immunodeficiency virus 1; test: Antiviral activity against HIV1 isolate V106I-Y188L mutant
[9] = test system: Human immunodeficiency virus 1; test: Antiviral activity against HIV1 isolate with RT K103N-Y188L mutation; summary of the method: as §1
[10] = test system: Human immunodeficiency virus 1; test: Antiviral activity against HIV1 isolate with RT K103N-K101Q mutation; summary of the method: as §1
[11] = test system: Human immunodeficiency virus 1; test: Antiviral activity against HIV1 isolate with RT K103N mutation; summary of the method: as §1
[12] = test system: Human immunodeficiency virus 1; test: Antiviral activity against HIV1 isolate with RT K103N-Y181C mutation; summary of the method: as §1
[13] = test system: Human immunodeficiency virus 1; test: Antiviral activity against HIV1 isolate with RT V106I mutation; summary of the method: as §1
[14] = test system: Human immunodeficiency virus 1; test: Antiviral activity against HIV1 isolate with RT K103N-V108I-P225H mutation; summary of the method: as §1
[15] = test system: Human immunodeficiency virus 1; test: Antiviral activity against HIV1 isolate with RT Y181C mutation; summary of the method: as §1
[16] = test system: Human immunodeficiency virus 1; test: Antiviral activity against HIV1 isolate with RT K103N-V108I mutation; summary of the method: as §1
[17] = test system: Human immunodeficiency virus 1; test: Antiviral activity against HIV1 isolate with RT K103N-F227L mutation; summary of the method: as §1
[18] = test system: Human immunodeficiency virus 1; test: Antiviral activity against HIV1 isolate with RT K101E mutant; summary of the method: as §1
[19] = test system: Human immunodeficiency virus 1; test: Antiviral activity against HIV1 isolate with RT A98G mutation; summary of the method: as §1
[20] = test system: Human immunodeficiency virus 1; test: Antiviral activity against HIV1 isolate with RT G190S mutation; summary of the method: as §1

In the case of O=C1Nc2ccc(Cl)cc2[C@@](C#CC2CC2)(C(F)(F)F)O1 [EFAVIRENZ], the EC50 [1] is reported as 24.4 nM, the EC50 [2] is reported as 67.9 nM and the EC50 [3] is reported as 258 nM. The EC50 [4] was 34.9 nM, the EC50 [5] was 0.48 nM and the EC50 [6] was 78.4 nM. It also gave an EC50 [7] of 0.17 nM, an EC50 [8] of 136 nM and an EC50 [9] of over 2500 nM. For the same compound, the EC50 [10] was 12.7 nM, the EC50 [11] was 2.73 nM and the EC50 [12] was 4.24 nM. It also gave an EC50 [13] of 0.27 nM, an EC50 [14] of 77.1 nM and an EC50 [15] of 0.33 nM. It also gave an EC50 [16] of 8.63 nM, an EC50 [17] of 2.26 nM and an EC50 [18] of 0.74 nM. It also gave an EC50 [19] of 0.64 nM and an EC50 [20] of 14.3 nM.
